# Measurements as given in ChEMBL document CHEMBL1833940, “Discovery of 3-(2,6-dichloro-3,5-dimethoxy-phenyl)-1-{6-[4-(4-ethyl-piperazin-1-yl)-phenylamino]-pyrimidin-4-yl}-1-methyl-urea (NVP-BGJ398), a potent and selective inhibitor of the fibroblast growth factor receptor family of receptor tyrosine kinase” (J Med Chem, 2011).
# Activity calls are given as the source filed them. The rule behind the calls is not given here.
# Tests used:
# [1] = biological target: Phosphatidylinositol 4,5-bisphosphate 3-kinase catalytic subunit delta isoform (Homo sapiens, UniProt O00329); assay: Inhibition of recombinant PI3Kdelta by luminescent kinase assay
# Sequence of Phosphatidylinositol 4,5-bisphosphate 3-kinase catalytic subunit delta isoform (O00329 whole entry, canonical isoform): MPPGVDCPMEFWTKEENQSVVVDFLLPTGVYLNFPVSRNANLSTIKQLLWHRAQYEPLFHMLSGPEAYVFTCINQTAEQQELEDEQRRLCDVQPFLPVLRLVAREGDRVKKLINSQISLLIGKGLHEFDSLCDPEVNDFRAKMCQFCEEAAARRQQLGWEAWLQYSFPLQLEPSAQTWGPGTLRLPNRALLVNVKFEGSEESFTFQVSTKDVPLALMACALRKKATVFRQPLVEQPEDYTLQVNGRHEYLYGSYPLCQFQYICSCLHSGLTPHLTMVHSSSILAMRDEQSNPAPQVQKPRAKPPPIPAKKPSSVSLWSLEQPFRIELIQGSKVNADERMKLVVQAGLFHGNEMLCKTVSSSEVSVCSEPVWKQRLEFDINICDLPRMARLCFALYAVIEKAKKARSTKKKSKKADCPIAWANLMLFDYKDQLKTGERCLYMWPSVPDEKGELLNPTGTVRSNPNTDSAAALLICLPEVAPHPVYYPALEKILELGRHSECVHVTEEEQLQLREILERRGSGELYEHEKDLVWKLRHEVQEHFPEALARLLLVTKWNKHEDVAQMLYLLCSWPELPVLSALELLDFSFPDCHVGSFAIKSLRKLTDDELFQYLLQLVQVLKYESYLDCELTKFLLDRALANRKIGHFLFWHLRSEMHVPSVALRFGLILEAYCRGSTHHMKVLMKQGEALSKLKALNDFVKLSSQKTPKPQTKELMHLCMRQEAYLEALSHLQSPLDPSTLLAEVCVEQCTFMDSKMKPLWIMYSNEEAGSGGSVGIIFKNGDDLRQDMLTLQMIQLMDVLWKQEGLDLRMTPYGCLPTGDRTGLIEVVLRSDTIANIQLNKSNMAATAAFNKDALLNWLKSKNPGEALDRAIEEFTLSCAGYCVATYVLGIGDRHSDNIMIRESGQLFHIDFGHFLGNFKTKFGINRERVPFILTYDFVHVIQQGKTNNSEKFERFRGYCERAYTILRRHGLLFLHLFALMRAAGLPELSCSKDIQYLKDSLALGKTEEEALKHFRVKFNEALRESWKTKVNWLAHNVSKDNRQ
# [2] = tested on: Tumour; assay: Drug uptake in tumour of nude Rowett rat bearing human RT112 cells at 4.25 mg/kg, po administered as a single dose after 3 hrs by LC-MS/MS analysis; format: ADME, organism-based, Neoplasm, RT-112; parameters: dose 4.25 mg/kg, route oral; settings: in vivo
# How it was run: (§1)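 Nude Rowett rats bearing subcutaneous RT112 tumors (n = 4) received a single gavage of monophosphate salt at 4.25 or 8.51 mg/kg free base in acetate buffer pH 4.6/PEG300. Tumors were collected at intervals after dosing, frozen and homogenized in an equal volume of ice-cold PBS. Compound levels were measured by LC-MS/MS (LOQ 3 ng/mL).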
# [3] = biological target: Serine/threonine-protein kinase WNK1 (Homo sapiens, UniProt Q9H4A3); assay: Inhibition of recombinant WNK1
# How it was run: (§2)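 Purified recombinant kinases under optimized conditions with peptide substrates. ATP was set at each kinase's Km. Phosphorylation was read by microfluidic mobility-shift separation of substrate and product; IC50 determined.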
# [4] = biological target: Cyclin-dependent kinase 1 (Homo sapiens, UniProt P06493); assay: Inhibition of recombinant CDK1; how it was run: as §2
# Sequence of Cyclin-dependent kinase 1 (P06493 whole entry): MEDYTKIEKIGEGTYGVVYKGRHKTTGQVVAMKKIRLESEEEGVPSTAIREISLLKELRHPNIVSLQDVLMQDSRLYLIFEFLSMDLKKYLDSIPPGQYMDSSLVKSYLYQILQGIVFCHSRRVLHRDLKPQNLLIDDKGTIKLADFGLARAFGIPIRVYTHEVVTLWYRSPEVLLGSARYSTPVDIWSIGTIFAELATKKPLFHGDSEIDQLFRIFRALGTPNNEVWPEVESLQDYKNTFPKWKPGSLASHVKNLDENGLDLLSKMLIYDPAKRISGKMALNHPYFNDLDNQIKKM
# [5] = tested on: RT-112; assay: Antitumor activity against human RT112 cells xenografted in nude Rowett rat assessed as tumour regression at 10 mg/kg, po qd administered for 20 days; format: functional
# How it was run: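 Female nude Rowett rats aged 6–9 weeks were given 1×10^6 RT112 cells subcutaneously in HBSS/50% Matrigel. Treatment began at about 100 mm3 mean tumor volume (n = 8): monophosphate salt in acetate buffer pH 4.6/PEG300 (1:1) by gavage, 5 mL/kg, at 5, 10, 15 mg/kg/qd free base for 20 days. Tumors were measured by caliper (L×W×H×π/6). Readouts were T/C and % regression from start volume.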
# [6] = Tmax in plasma of RT112/luc1 cells implanted athymic nude mouse at 20 mg/kg, po by LC/MS/MS analysis; format: ADME, organism-based; parameters: dose 20 mg/kg, route oral
# How it was run: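 Female athymic nude mice carrying subcutaneous RT112/luc1 tumors (ca. 300–400 mm3). Dosing was 5 mg/kg iv by tail vein in NMP/PEG200 (1:9) or 20 mg/kg by oral gavage as a suspension in PEG300/D5W (2:1). Groups (n = 4) were sacrificed from 0.083 to 24 h. Plasma and tumor were measured by LC-MS/MS (LOQ 5 ng/mL, 10 ng/g). Noncompartmental analysis used the linear trapezoidal AUC; F was calculated from dose-normalized AUC.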
# [7] = tested on: BaF3; assay: Antiproliferative activity against mouse BAF3 cell line transformed with TEL-FGFR3 construct after 48 hrs by luciferase bioluminescent assay; format: functional, cell-based; settings: BaF3, 48 h
# How it was run: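 IL-3-independent BaF3 or BaF3 Tel-TK cells were grown in RPMI-1640 with 10% FBS and seeded at 4250 cells/well in 384-well plates. Compound serially diluted in DMSO was pin-transferred, followed by 48 h at 37 °C, 5% CO2. Viability was read by Bright-Glo luciferase luminescence.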
# [8] = Volume of distribution at steady state in Wistar rat at 5 mg/kg, iv by LC-MS/MS analysis; format: ADME, organism-based; parameters: dose 5 mg/kg, route intravenous; settings: in vivo, read-out: Vdss
# How it was run: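 Female Wistar rats received 5 mg/kg iv into the femoral vein in NMP/PEG200 (1:9), or the monophosphate salt orally at 10 mg/kg (free base) in acetate buffer pH 4.6/PEG300. Serial sublingual plasma samples were taken from 0.083 to 24 h.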
# [9] = biological target: Receptor tyrosine-protein kinase erbB-4 (Homo sapiens, UniProt Q15303); assay: Inhibition of recombinant ERBB4; how it was run: as §2
# [10] = tested on: Rattus norvegicus; assay: Inhibition of FGFR autophosphorylation in RT112 tumour bearing nude Rowett rat assessed as decrease in pMAPK concentration at 8.51 mg/kg, po administered as a single dose after 16 hrs by Western blot analysis; format: functional, organism-based; parameters: dose 8.51 mg/kg
# How it was run: (§3)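 RT112 subcutaneous xenografts in female nude Rowett rats (n = 4). Single oral gavage of the monophosphate salt at 4.25 or 8.51 mg/kg (free base equivalents) in acetic acid–acetate buffer pH 4.6/PEG300 (1:1). Tumors were collected at time points up to 24 h, frozen, homogenized and lysed. Western blots probed pFRS2(Tyr196) and pMAPK, with total FRS2, total MAPK or β-tubulin as loading controls.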
# [11] = biological target: Rho-associated protein kinase 2 (Homo sapiens, UniProt O75116); assay: Inhibition of recombinant ROCK2; how it was run: as §2
# [12] = tested on: Tumour; assay: Drug uptake in tumor of nude rowett rat bearing human RT112 cells at 4.25 mg/kg, po administered as a single dose after 7 hrs by LC-MS/MS analysis; format: ADME, organism-based, Neoplasm, RT-112; parameters: dose 4.25 mg/kg, route oral; settings: in vivo; how it was run: as §1
# [13] = tested on: Rattus norvegicus; assay: Inhibition of FGFR autophosphorylation in RT112 tumour bearing po dosed nude Rowett rat assessed as decrease in pFRS2 concentration administered as a single dose by Western blot analysis; format: functional, organism-based; how it was run: as §3
# [14] = tested on: Tumour; assay: Drug uptake in tumour of nude Rowett rat bearing human RT112 cells at 8.51 mg/kg, po administered as a single dose after 16 hrs by LC-MS/MS analysis; format: ADME, organism-based, Neoplasm, RT-112; parameters: dose 8.51 mg/kg, route oral; settings: in vivo; how it was run: as §1
# [15] = tested on: Plasma; assay: Dose normalized AUC in plasma of RT112/luc1 cells implanted athymic nude mouse at 5 mg/kg, iv by LC/MS/MS analysis; format: ADME, organism-based; parameters: dose 5 mg/kg, route intravenous; settings: in vivo
# How it was run: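 Female athymic nude mice carried subcutaneous RT112/luc1 tumors (5×10^6 cells, 50% Matrigel; about 300–400 mm3). Dosing was either 5 mg/kg iv by tail vein in NMP/PEG200 (1:9) or 20 mg/kg oral suspension in PEG300/D5W (2:1). Groups of mice (n = 4) were sacrificed at 0.083–24 h. Plasma and tumor levels were measured by LC-MS/MS (LOQ 5 ng/mL, 10 ng/g).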
# [16] = tested on: Rattus norvegicus; assay: Inhibition of FGFR autophosphorylation in RT112 tumor bearing nude rowett rat assessed as decrease in pMAPK concentration at 4.25 to 8.51 mg/kg, po administered as a single dose after 24 hrs by Western blot analysis; format: functional, organism-based; how it was run: as §3
# [17] = biological target: Phosphatidylinositol 4,5-bisphosphate 3-kinase catalytic subunit alpha isoform (Homo sapiens, UniProt P42336); assay: Inhibition of recombinant PI3Kalpha
# Sequence of Phosphatidylinositol 4,5-bisphosphate 3-kinase catalytic subunit alpha isoform (P42336 whole entry, canonical isoform): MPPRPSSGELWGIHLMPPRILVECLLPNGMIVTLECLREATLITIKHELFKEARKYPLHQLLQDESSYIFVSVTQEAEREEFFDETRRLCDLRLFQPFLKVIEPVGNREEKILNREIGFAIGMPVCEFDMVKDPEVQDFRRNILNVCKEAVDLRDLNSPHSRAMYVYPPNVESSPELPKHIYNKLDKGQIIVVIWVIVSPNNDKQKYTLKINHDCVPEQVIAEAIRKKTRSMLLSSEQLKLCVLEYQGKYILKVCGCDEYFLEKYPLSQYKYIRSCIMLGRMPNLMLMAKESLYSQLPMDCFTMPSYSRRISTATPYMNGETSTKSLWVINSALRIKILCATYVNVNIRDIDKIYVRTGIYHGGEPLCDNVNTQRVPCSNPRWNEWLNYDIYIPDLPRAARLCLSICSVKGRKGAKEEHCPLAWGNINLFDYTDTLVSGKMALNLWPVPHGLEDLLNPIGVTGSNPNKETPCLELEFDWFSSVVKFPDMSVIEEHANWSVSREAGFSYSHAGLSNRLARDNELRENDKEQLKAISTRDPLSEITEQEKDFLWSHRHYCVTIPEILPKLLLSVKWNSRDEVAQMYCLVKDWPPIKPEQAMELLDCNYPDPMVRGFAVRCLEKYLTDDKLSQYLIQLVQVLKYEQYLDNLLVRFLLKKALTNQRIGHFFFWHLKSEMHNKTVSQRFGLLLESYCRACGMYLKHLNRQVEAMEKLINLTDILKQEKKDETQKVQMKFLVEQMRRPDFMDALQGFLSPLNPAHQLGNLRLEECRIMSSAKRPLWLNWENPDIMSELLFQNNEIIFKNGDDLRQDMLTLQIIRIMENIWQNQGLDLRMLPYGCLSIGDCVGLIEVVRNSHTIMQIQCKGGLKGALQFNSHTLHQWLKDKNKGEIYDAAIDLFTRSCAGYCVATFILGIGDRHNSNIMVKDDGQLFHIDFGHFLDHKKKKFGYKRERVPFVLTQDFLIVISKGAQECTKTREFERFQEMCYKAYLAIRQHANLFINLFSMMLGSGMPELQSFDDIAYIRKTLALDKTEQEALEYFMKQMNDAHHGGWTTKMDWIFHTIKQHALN
# [18] = biological target: Cytochrome P450 2C19 (Homo sapiens, UniProt P33261); assay: Inhibition of CYP2C19 using CEC as substrate; format: ADME
# Sequence of Cytochrome P450 2C19 (P33261 whole entry, canonical isoform): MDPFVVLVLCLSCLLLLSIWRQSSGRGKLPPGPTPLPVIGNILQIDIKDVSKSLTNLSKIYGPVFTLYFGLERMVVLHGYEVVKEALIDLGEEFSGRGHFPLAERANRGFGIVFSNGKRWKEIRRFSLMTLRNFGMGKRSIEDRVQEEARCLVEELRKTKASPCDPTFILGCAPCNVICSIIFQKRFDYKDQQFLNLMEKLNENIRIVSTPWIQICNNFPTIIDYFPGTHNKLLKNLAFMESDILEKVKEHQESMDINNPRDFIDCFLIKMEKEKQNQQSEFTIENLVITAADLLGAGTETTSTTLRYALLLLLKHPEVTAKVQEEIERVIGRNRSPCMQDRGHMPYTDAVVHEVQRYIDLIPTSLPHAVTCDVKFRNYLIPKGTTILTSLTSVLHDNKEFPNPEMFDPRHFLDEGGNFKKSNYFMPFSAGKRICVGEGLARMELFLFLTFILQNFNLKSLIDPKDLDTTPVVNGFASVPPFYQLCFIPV
# How it was run: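 Human CYP450 inhibition was measured with isoform-specific fluorogenic probe substrates: CEC for 1A2 and 2C19, MFC for 2C9, AMMC for 2D6. Incubation was at 37 °C with an NADPH-regenerating system in 384-well format. Metabolite was quantified by fluorescence, and IC50 was obtained by curve fitting.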
# [19] = biological target: Mitogen-activated protein kinase 12 (Homo sapiens, UniProt P53778); assay: Inhibition of recombinant p38-gamma; how it was run: as §2
# Sequence of Mitogen-activated protein kinase 12 (P53778 whole entry): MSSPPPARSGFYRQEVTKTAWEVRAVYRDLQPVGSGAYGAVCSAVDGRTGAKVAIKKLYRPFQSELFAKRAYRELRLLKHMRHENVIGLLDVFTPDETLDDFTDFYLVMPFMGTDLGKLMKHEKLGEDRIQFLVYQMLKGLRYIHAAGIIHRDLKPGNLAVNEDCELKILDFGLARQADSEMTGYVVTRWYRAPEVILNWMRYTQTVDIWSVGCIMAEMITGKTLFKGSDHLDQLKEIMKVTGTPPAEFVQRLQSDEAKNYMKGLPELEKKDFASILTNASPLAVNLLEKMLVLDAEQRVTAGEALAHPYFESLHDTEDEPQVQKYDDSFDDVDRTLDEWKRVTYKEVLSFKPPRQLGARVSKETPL
# [20] = Inhibition of BCR-ABL-mediated proliferation of mouse BAF3 cells transformed with TEL-Kinase construct; format: cell-based
# [21] = biological target: Glycogen synthase kinase-3 beta (Homo sapiens, UniProt P49841); assay: Inhibition of recombinant GSK3-beta; how it was run: as §2
# Sequence of Glycogen synthase kinase-3 beta (P49841 whole entry): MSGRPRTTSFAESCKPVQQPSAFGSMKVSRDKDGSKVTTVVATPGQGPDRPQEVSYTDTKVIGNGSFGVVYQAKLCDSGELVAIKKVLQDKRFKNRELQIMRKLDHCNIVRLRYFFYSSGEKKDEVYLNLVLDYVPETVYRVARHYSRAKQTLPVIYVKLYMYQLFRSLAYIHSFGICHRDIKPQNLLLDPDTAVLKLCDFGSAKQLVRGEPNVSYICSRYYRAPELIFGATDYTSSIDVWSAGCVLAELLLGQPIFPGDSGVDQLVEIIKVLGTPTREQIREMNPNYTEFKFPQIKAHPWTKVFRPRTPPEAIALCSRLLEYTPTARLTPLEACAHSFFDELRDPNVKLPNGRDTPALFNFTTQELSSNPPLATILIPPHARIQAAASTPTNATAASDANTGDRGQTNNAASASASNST
# [22] = biological target: RAC-alpha serine/threonine-protein kinase (Homo sapiens, UniProt P31749); assay: Inhibition of recombinant PKBalpha; how it was run: as §2
# Sequence of RAC-alpha serine/threonine-protein kinase (P31749 whole entry): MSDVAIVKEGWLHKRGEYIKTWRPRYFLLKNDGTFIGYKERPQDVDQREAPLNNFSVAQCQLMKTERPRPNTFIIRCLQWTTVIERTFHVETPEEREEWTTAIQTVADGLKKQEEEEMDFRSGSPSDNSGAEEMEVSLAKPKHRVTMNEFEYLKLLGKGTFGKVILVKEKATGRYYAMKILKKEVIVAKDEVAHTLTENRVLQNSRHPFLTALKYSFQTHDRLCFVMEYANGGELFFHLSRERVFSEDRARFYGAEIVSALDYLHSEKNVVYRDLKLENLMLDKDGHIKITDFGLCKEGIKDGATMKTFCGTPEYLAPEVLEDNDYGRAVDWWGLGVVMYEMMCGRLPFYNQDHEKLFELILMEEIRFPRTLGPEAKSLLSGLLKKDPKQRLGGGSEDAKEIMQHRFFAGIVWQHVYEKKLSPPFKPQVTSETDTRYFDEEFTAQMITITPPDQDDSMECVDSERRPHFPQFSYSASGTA
# [23] = organism: Rattus norvegicus; assay: Hepatic blood flow in Wistar rat; format: ADME, organism-based, Liver
compound,measurement,setting,value
CCN1CCN(c2ccc(Nc3cc(N(C)C(=O)Nc4c(Cl)c(OC)cc(OC)c4Cl)ncn3)cc2)CC1.O=P(O)(O)O [INFIGRATINIB PHOSPHATE],IC50,[1],> 9 µM
same,Drug uptake,[2],0.83 nmol/g
same,IC50,[3],> 10 µM
same,IC50,[4],> 10 µM
same,Activity,[5],66%
same,Tmax,[6],1 h
same,IC50,[7],0.002 µM
same,Vd,[8],9.6 L/kg
same,IC50,[9],> 10 µM
same,inhibition,[10],Active
same,IC50,[11],> 10 µM
same,Drug uptake,[12],0.65 nmol/g
same,Activity,[13],Dose-dependent effect
same,Drug uptake,[14],0.62 nmol/g
same,AUC/dose,[15],0.6 µM·h
same,inhibition,[16],inactive
same,IC50,[17],> 9 µM
same,IC50,[18],> 10 µM
same,IC50,[19],> 10 µM
same,IC50,[20],2.19 µM
same,IC50,[21],> 10 µM
same,IC50,[22],> 10 µM
same,QH,[23],55 mL/min/kg
